# Test results from PubChem BioAssay.
# The source made the active and inactive calls.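 Rule for the calls, unless noted: active = GFP response above 150% of the DMSO level; inconclusive = fewer than 70 events counted for a yeast strain; inactive = the rest.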
# How the values were obtained:
# [1] = RPL19A-GFP modulators, yeast TOR pathway, confirmation, cell-based, S. cerevisiae, flow cytometry, cherry picks, mother/daughter gates (AID 2270;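 active = GFP response below 50% of the DMSO control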); details: S. cerevisiae RPL19A-GFP strain, 3 h, at 10 µM, stronger effect = lower value, 100 = same GFP as DMSO wells
# [2] = LAP4-GFP expression modulators in yeast, confirmation, cell-based, cherry picks, flow cytometry, mother/daughter gates (AID 2271;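 active = GFP response above 150% of the DMSO control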;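 note: ratio of sample to DMSO plate mean so 100% equals DMSO level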); details: S. cerevisiae LAP4-GFP strain, 3 h, at 10 µM, stronger effect = higher value, 100 means same as DMSO control
# Summary of the method: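 Material – Alexa Fluor 633-labelled Saccharomyces cerevisiae GFP-fusion strain, single-plex · Incubation – compound exposure 3 h at 30 °C, end-over-end rotation · Measured by – GFP by flow cytometry · Measure – median GFP fluorescence as percent of plate-mean DMSO wells · Control set – positive rapamycin (400 ng/mL), negative DMSO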
# [3] = modulators of MEP2-GFP levels in yeast, confirmation, S. cerevisiae, flow cytometry GFP, cherry picks (AID 2272;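 active = GFP response above 150% of the DMSO control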;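 note: ratio of well signal to plate DMSO mean so 100% equals DMSO level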); details: S. cerevisiae MEP2-GFP strain, 3 h, at 10 µM, stronger effect = higher value
# [4] = AGP1-GFP expression modulators, hit retest, confirmation, cell-based, flow cytometry, S. cerevisiae, cherry picks (AID 2273);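 note: median GFP channel fluorescence over the whole cell population gate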; details: S. cerevisiae AGP1-GFP strain, 3 h, at 10 µM
# [5] = modulators of CIT2-GFP expression in yeast, confirmation, S. cerevisiae, GFP fusion, cherry picks, mother/daughter gates (AID 2274); details: S. cerevisiae CIT2-GFP strain, flow cytometry, 3 h, at 10 µM, stronger effect = higher value
# [6] = measured here: daughter cell gate
# [7] = measured here: mother cell gate
# [8] = measured here: daughter cell gate response
# [9] = measured here: mother cell gate response
SMILES,GFP response vs DMSO [1],"GFP response vs DMSO [1, 6]","GFP response vs DMSO [1, 7]",GFP response relative to DMSO [2],"GFP response relative to DMSO [2, 8]","GFP response relative to DMSO [2, 9]",GFP response vs DMSO [3],"GFP response, % of DMSO [4]","GFP response, % of DMSO [5]","GFP response, % of DMSO [5, 6]","GFP response, % of DMSO [5, 7]"
O=[N+]([O-])c1cccc(/C=N/Nc2ncc(Br)cn2)c1,90.9% (inactive),88.5%,90.6%,129% (inactive),121%,132%,128% (inactive),137% (inactive),86.1% (inactive),86.9%,83.7%
Cc1ccc(/C=C/C(=O)NC2CCCCCCC2)o1,98.8% (inactive),99.4%,98.2%,125% (inactive),120%,130%,102% (inactive),90.8% (inactive),101% (inactive),105%,97.3%
CC(C)C(=O)NC(c1cccs1)c1cc([N+](=O)[O-])c2cccnc2c1O (stereo not given),95.8% (inactive),95.2%,95.8%,101% (inactive),99.1%,99.4%,94.7% (inactive),101% (inactive),98.8% (inactive),101%,99.3%
O=C(Cc1ccc(-c2ccccc2)cc1)OCC(=O)N1CCCC1=O,96.5% (inactive),93.9%,97.2%,112% (inactive),111%,114%,97.8% (inactive),96.3% (inactive),91.3% (inactive),89.9%,91.2%
O=C(COC(=O)/C=C/c1cccs1)Nc1nc(-c2cccc(Br)c2)cs1,102% (inactive),103%,102%,89% (inactive),94.1%,89%,100% (inactive),96.7% (inactive),110% (inactive),108%,112%
COc1ccccc1C1CCN(Cc2c(C)[nH]c3ccccc23)CC1,103% (inactive),102%,104%,97% (inactive),95.9%,96.2%,99% (inactive),102% (inactive),98.8% (inactive),97.4%,98.1%
C/C(=N\NC(=O)c1cccc(Cl)c1)c1cccc(NC(=O)C(C)C)c1,96.2% (inactive),98.1%,95.6%,92.9% (inactive),94.4%,92.3%,103% (inactive),99.8% (inactive),100% (inactive),99.3%,103%
COc1ccc([N+](=O)[O-])c(S(=O)(=O)c2ccccc2)n1,93.7% (inactive),95.8%,90.8%,195% (active),170%,204%,112% (inactive),113% (inactive),86% (inactive),96.8%,75.8%
CC(=O)S[C@@H]1CC2=CC(=O)CC[C@]2(C)[C@H]2CC[C@@]3(C)[C@@H](CC[C@@]34CCC(=O)O4)[C@H]12,101% (inactive),99.2%,100%,97.4% (inactive),97.2%,98.3%,100% (inactive),95.9% (inactive),99.1% (inactive),96.5%,98.7%
COc1ccccc1OCCCc1c(C)n[nH]c1C,119% (inactive),89.8%,115%,207% (active),104%,205%,130% (inactive),76.6% (inactive),114% (inactive),101%,101%
CN1CCN(CC(=O)N2CCn3c4c(c5cc(C6CCCCC6)ccc53)CCCC42)CC1 (stereo not given),90.7% (inactive),86.4%,92.7%,116% (inactive),109%,119%,108% (inactive),95.8% (inactive),90.7% (inactive),89%,88.6%
O=C(O/N=C(\c1ccccc1)c1ccncc1)c1ccccc1Cl,77% (inactive),74.3%,79.7%,119% (inactive),118%,123%,91% (inactive),91.8% (inactive),68.1% (inactive),69.2%,69.2%
COc1ccc2c(c1)c(/C=C/c1cc[n+](C)cc1)cn2C,105% (inactive),107%,106%,136% (inactive),143%,134%,162% (inactive),111% (inactive),150% (inactive),158%,145%
CCN(Cc1ccccc1)S(=O)(=O)c1ccc(C(=O)Nc2nnc(C)o2)cc1,97.2% (inactive),98.5%,98.6%,102% (inactive),102%,107%,102% (inactive),100% (inactive),101% (inactive),102%,101%
O=C(CSc1nnc(C2COc3ccccc3O2)o1)N1CCCC1 (stereo not given),97.8% (inactive),98.6%,98.7%,94.9% (inactive),98.2%,95.1%,98.8% (inactive),103% (inactive),112% (inactive),111%,112%
O=c1[nH]c2c(=O)[nH]cnc2nc1-c1ccccc1,103% (inactive),94.9%,96.3%,97% (inactive),95.9%,88.8%,101% (inactive),98.2% (inactive),97.3% (inactive),86.6%,89.5%
CCOc1cccc(C(=O)Nc2ccc(NC(=O)c3cc4ccccc4o3)c(OC)c2)c1,96.2% (inactive),96.4%,97.2%,91.5% (inactive),91.2%,90.8%,98.3% (inactive),94.8% (inactive),103% (inactive),103%,102%
CC(=O)c1cc(NC(=O)c2ccc(C)cc2)c(=O)oc1C,96.6% (inactive),97.5%,96%,105% (inactive),104%,104%,104% (inactive),94.3% (inactive),99.3% (inactive),100%,96.8%
CC(C)(C)C1=CC=C(C(C)(C)C)C(=O)C1=O,102% (inactive),102%,99.7%,136% (inactive),131%,136%,104% (inactive),98.7% (inactive),104% (inactive),104%,96.8%
Cc1nn2c(N3CCN(C(=O)c4ccco4)CC3)cc(C(C)(C)C)nc2c1-c1ccccc1,98.2% (inactive),97.6%,98.9%,92.8% (inactive),94.4%,92.9%,100% (inactive),97.6% (inactive),95.5% (inactive),97.2%,95%
Cc1cccc(NC(=O)CCCN2C(=O)c3cccc4cccc(c34)C2=O)c1,101% (inactive),96.9%,100%,94.4% (inactive),95.9%,94.1%,99% (inactive),98.8% (inactive),98.8% (inactive),97.4%,99.3%
O=S(=O)(c1cccc(C(F)(F)F)c1)c1ccc(O)cn1,98.8% (inactive),99.4%,98.5%,96.7% (inactive),99.2%,95.1%,100% (inactive),94.7% (inactive),104% (inactive),106%,103%
O=C(/C=C/c1ccc(F)cc1)NC(=S)NNC(=O)c1cnccn1,108% (inactive),89.8%,105%,313% (active),146%,301%,132% (inactive),83.4% (inactive),124% (inactive),101%,113%
Cc1cc(Cl)ccc1N=c1ssnc1Cl,92.2% (inactive),94.2%,86.5%,133% (inactive),114%,145%,109% (inactive),97.3% (inactive),102% (inactive),103%,101%
CCOC(=O)N/C(N)=N/c1nc2ccccc2s1,85.9% (inactive),82.1%,86.6%,120% (inactive),113%,126%,102% (inactive),95% (inactive),92.6% (inactive),86.7%,93.4%
O=c1c2c(-c3cccs3)csc2ncn1/N=C/c1ccccn1,98.4% (inactive),95.2%,96.5%,119% (inactive),112%,121%,99% (inactive),99.2% (inactive),91.5% (inactive),92%,89.5%
COc1ccc(/C=N/Nc2nnc(C)n2N)cc1OC(C)=O,99.5% (inactive),100%,99%,94.2% (inactive),96.5%,92.6%,104% (inactive),102% (inactive),104% (inactive),104%,103%
O=C(c1ccc(OCC2CCCO2)cc1)N1CCN(c2ccccc2)CC1 (stereo not given),98.7% (inactive),98.4%,98.4%,104% (inactive),102%,105%,103% (inactive),102% (inactive),100% (inactive),101%,100%
CCCN(CCC)S(=O)(=O)c1ccc(C(=O)Nc2nnc(-c3cc(OC)cc(OC)c3)o2)cc1,98.2% (inactive),99.4%,99%,91.5% (inactive),91.2%,91.9%,102% (inactive),93.9% (inactive),101% (inactive),101%,101%
Cc1ccccc1NC(=O)CC1SC(=O)N(c2ccccc2)C1=O (stereo not given),94.9% (inactive),97.3%,91%,131% (inactive),127%,133%,112% (inactive),104% (inactive),104% (inactive),108%,94.9%
